From ChEMBL document CHEMBL1157613, “Salicylic acid based small molecule inhibitor for the oncogenic Src homology-2 domain containing protein tyrosine phosphatase-2 (SHP2)” (J Med Chem, 2010) come the findings set out here.

Activity calls are given as the source filed them. The rule behind the calls is not given here. Some results are limits rather than exact numbers.

Test [1] addresses T1, Tyrosine-protein phosphatase non-receptor type 11 (Mus musculus) (UniProt P35235).
T1 sequence (whole entry): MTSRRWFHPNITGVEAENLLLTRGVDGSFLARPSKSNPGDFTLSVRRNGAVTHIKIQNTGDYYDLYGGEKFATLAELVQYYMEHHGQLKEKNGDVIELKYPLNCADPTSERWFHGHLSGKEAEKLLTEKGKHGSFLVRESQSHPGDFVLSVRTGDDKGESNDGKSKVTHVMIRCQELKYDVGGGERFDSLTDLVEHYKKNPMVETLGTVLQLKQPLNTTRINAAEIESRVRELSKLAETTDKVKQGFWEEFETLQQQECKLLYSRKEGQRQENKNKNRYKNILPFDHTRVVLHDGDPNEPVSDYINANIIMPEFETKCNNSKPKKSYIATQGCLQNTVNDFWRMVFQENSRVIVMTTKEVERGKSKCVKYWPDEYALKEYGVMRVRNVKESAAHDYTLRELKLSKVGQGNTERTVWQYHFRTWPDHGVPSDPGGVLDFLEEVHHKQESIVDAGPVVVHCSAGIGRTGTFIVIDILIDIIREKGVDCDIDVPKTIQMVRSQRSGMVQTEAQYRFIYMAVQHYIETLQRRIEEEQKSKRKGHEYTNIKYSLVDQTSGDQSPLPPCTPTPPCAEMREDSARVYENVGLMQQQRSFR
Briefly: Inhibition of SHP2-dependent ERK1/2 activation in EGF-stimulated mouse NIH/3T3 cells assessed as phosphorylated ERK1/2 level at 10 uM treated for 3 hrs before EGF challenge measured after 5 to 15 mins of EGF stimulation by immunoblot analysis. Conditions: NIH3T3. Type of test: cell-based. For orientation: In western blotting, separated proteins are transferred to a membrane and probed.

The target in test [2] is Dual specificity protein phosphatase 3 (Homo sapiens, UniProt P51452). Kind of test: Inhibition of VHR expressed in Escherichia coli assessed as inhibition of p-nitrophenyl phosphate hydrolysis at pH 7 by spectrophotometry.
Chain of Dual specificity protein phosphatase 3 (P51452 whole entry): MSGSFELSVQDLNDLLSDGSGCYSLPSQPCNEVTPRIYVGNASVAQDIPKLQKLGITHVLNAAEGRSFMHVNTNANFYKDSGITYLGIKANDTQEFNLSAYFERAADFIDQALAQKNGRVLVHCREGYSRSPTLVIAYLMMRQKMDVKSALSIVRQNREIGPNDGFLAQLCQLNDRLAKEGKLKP
Test [3] concerns the target T2, Low molecular weight phosphotyrosine protein phosphatase (Homo sapiens, UniProt P24666).
T2 sequence (P24666 whole entry): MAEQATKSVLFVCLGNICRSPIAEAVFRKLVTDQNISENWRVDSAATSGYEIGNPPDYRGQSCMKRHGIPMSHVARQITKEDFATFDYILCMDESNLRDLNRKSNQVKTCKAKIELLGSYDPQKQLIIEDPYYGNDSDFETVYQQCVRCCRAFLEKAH
Kind of test: Inhibition of LMWPTP expressed in Escherichia coli assessed as inhibition of p-nitrophenyl phosphate hydrolysis at pH 7 by spectrophotometry.

For test [4], the species on record is Mus musculus. Briefly: Antiproliferative activity against GM-CSF-stimulated C57/BL6 mouse low density BM-MNC expressing SHP2 E76K mutant assessed as inhibition of hyperproliferation at 10 uM after 16 hrs by [3H]thymidine incorporation assay. It is filed as functional. Conditions: C57Bl/6. In short, it runs like this:
(§1)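 Marrow low-density mononuclear cells from C57Bl/6 mice (Ficoll), prestimulated 24 h with SCF, G-CSF, Tpo (100 ng/mL), retrovirally transduced 48 h with wild-type SHP2, D61Y or E76K, EGFP-sorted. Starved 4 h in 0.2% BSA; 5 × 10^4 cells cultured 16 h in GM-CSF 0-1 ng/mL ± 10 μM compound, then pulsed with 1.0 μCi [3H]thymidine for 6-8 h; counts per minute; n = 3.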

Test [5] deals with T3, Tyrosine-protein phosphatase non-receptor type 7 (Homo sapiens, UniProt P35236).
T3 sequence (P35236 whole entry): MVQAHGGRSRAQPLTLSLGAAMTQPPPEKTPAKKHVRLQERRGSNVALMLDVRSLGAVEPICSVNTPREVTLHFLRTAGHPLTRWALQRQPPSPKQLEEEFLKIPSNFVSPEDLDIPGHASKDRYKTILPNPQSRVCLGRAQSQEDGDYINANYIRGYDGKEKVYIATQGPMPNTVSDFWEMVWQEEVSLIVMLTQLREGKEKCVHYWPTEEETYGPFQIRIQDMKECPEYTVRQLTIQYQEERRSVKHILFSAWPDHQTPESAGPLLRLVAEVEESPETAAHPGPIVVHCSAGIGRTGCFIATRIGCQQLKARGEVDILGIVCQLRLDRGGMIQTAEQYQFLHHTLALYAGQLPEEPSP
Briefly: Inhibition of HePTP expressed in Escherichia coli assessed as inhibition of p-nitrophenyl phosphate hydrolysis at pH 7 by spectrophotometry.

Test [6] deals with Tyrosine-protein phosphatase non-receptor type 6 (Homo sapiens, UniProt P29350). Briefly: Inhibition of SHP1 expressed in Escherichia coli assessed as inhibition of p-nitrophenyl phosphate hydrolysis at pH 7 by spectrophotometry.
Chain of Tyrosine-protein phosphatase non-receptor type 6 (P29350 whole entry): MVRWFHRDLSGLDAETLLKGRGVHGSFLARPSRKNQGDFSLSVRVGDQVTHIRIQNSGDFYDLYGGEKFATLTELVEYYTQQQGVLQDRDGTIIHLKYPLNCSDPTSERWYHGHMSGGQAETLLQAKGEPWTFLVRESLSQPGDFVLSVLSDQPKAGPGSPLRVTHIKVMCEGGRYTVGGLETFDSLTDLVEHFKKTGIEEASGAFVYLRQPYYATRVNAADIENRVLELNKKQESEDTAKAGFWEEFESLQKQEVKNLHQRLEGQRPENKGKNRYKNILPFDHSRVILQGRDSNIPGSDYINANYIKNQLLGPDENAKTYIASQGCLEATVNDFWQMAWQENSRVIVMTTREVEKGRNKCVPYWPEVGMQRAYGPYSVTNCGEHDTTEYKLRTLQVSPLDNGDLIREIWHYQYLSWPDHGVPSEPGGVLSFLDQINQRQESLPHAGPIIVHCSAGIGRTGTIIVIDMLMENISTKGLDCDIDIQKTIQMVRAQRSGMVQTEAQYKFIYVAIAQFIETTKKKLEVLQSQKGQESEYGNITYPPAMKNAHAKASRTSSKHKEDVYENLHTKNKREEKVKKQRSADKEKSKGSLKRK
The target of test [7] is Receptor-type tyrosine-protein phosphatase alpha (Homo sapiens, UniProt P18433). Kind of test: Inhibition of PTPalpha expressed in Escherichia coli assessed as inhibition of p-nitrophenyl phosphate hydrolysis at pH 7 by spectrophotometry.
Chain of Receptor-type tyrosine-protein phosphatase alpha (P18433 whole entry): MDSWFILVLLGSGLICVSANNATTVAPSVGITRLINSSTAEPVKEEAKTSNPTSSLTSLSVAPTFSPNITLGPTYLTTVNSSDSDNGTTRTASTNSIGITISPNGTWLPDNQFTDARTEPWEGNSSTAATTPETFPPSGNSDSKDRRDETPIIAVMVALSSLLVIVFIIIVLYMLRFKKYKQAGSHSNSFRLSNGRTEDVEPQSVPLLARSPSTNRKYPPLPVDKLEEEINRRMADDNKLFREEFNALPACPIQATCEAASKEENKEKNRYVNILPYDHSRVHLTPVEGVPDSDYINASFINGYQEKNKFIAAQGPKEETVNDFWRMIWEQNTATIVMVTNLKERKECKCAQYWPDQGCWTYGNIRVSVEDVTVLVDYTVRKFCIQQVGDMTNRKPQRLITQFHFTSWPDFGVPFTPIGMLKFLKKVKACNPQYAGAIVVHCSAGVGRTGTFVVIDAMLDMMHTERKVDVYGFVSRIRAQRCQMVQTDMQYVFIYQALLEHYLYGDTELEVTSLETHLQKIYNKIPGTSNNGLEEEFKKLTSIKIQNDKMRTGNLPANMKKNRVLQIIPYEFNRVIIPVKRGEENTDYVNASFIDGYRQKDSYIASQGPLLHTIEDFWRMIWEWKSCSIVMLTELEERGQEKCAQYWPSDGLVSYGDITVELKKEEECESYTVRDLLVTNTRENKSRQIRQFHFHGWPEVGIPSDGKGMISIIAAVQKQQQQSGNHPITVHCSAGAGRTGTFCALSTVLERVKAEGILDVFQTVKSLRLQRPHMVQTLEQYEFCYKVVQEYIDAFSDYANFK
Test [8] addresses Tyrosine-protein phosphatase non-receptor type 13 (Homo sapiens, UniProt Q12923). Kind of test: Inhibition of FAP1 expressed in Escherichia coli assessed as inhibition of p-nitrophenyl phosphate hydrolysis at pH 7 by spectrophotometry.
Test [9] concerns the target T4, Tyrosine-protein phosphatase non-receptor type 1 (Homo sapiens, UniProt P18031).
T4 sequence (P18031 whole entry): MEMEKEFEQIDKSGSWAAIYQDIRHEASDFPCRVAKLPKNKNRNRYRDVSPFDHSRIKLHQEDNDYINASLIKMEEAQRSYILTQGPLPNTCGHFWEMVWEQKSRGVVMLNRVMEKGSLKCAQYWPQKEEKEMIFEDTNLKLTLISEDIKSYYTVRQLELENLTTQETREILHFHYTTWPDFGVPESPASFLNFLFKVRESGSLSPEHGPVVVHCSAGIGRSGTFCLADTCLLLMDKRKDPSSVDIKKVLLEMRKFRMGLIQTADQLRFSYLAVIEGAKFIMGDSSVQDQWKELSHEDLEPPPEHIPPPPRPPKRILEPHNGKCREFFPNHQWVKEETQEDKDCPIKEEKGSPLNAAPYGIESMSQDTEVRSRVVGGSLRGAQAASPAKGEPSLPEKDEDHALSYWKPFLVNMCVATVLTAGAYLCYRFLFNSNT
Kind of test: Inhibition of PTP1B expressed in Escherichia coli assessed as inhibition of p-nitrophenyl phosphate hydrolysis at pH 7 by spectrophotometry.

The species entered for test [10] is Mus musculus. Briefly: Antiproliferative activity against GM-CSF-stimulated C57/BL6 mouse low density BM-MNC expressing SHP2 D61Y mutant assessed as inhibition of hyperproliferation at 10 uM after 16 hrs by [3H]thymidine incorporation assay. It is filed as functional. Conditions: C57Bl/6. In short, it runs like this:
as §1

For test [11], the target named is Receptor-type tyrosine-protein phosphatase F (Homo sapiens, UniProt P10586). Kind of test: Inhibition of LAR expressed in Escherichia coli assessed as inhibition of p-nitrophenyl phosphate hydrolysis at pH 7 by spectrophotometry.
For test [12], the target named is T1, Tyrosine-protein phosphatase non-receptor type 11 (Mus musculus). Kind of test: Inhibition of SHP2-dependent ERK1/2 activation in EGF-stimulated mouse NIH/3T3 cells assessed as phosphorylated ERK1/2 level at 10 uM treated for 3 hrs before EGF challenge measured after 60 mins of EGF stimulation by immunoblot analysis. It is filed as cell-based. The note with it: NIH3T3.

Chain of Tyrosine-protein phosphatase non-receptor type 13 (Q12923 whole entry): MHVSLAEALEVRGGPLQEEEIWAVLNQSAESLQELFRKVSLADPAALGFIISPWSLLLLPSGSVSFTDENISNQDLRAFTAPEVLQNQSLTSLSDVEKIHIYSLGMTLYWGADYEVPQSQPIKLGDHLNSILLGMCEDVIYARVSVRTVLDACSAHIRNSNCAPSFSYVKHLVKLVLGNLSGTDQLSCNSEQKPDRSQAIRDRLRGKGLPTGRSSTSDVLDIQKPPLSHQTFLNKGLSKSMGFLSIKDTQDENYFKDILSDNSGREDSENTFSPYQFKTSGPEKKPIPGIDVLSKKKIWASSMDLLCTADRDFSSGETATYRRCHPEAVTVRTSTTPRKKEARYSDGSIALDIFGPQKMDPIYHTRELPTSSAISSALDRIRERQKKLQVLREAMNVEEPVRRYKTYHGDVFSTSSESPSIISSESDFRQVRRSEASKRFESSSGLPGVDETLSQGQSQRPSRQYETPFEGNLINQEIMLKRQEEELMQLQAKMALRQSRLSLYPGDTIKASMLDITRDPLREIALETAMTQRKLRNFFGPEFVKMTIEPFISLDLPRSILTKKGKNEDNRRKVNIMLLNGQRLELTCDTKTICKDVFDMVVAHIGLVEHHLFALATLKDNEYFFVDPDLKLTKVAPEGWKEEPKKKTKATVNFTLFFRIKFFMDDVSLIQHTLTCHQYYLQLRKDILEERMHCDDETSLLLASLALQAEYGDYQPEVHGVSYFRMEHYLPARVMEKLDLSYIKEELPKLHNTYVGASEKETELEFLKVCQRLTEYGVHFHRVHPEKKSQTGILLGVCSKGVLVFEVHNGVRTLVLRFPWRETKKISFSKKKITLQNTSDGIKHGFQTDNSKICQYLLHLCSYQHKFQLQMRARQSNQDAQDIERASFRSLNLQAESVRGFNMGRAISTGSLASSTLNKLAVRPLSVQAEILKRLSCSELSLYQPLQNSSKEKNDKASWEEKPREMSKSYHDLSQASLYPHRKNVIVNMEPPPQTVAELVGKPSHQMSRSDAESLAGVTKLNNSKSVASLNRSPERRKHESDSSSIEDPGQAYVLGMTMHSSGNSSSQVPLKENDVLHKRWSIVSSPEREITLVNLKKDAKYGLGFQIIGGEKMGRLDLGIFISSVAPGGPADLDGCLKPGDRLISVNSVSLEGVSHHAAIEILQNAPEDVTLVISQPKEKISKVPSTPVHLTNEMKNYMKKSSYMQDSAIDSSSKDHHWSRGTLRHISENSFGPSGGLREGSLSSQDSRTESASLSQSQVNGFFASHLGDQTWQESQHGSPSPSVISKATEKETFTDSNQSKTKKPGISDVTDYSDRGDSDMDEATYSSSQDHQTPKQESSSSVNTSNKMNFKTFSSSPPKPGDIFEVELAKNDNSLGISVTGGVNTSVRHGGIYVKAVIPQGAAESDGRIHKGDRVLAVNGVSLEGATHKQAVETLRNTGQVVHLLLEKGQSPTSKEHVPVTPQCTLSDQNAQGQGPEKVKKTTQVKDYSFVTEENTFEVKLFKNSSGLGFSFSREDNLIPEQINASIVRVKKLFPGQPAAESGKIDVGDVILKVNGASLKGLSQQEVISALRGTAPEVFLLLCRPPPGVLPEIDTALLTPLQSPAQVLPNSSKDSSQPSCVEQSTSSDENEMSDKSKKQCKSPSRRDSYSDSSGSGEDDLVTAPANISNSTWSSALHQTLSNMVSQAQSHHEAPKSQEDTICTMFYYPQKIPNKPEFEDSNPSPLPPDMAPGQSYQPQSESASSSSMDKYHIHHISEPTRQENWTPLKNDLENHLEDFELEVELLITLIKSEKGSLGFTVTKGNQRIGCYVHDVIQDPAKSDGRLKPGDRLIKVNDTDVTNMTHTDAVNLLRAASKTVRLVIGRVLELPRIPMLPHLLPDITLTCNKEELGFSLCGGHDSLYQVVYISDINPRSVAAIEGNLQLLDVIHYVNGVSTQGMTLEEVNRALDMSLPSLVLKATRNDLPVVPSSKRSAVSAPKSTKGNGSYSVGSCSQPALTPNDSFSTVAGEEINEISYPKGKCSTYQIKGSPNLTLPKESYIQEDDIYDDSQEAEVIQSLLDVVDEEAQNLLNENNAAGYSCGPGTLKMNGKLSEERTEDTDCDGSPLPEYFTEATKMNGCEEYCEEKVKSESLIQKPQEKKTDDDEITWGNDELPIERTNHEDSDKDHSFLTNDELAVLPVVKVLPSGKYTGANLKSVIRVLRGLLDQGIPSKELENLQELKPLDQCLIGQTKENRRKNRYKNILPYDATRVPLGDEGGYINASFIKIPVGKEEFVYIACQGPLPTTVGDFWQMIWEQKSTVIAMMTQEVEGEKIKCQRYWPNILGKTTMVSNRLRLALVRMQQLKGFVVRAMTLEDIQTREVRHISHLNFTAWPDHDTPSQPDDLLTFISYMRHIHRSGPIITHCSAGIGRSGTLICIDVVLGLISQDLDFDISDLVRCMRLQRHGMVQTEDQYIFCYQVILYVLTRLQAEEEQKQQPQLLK

For orientation: IC50 means the midpoint of a concentration-inhibition curve. As for `Cn1c(-c2ccccc2)c(-c2cn(CCC(=O)Nc3ccc(-c4ccccc4)cc3)nn2)c2cc(C(=O)O)c(O)cc21`, in test [1], the inhibition entry is “inactive”. Moreover, the IC50 in [2] was > 50 µM; in test [3], 31.1 µM; in [5] it was > 50 µM; in test [6], 15.7 µM; in test [7] it was > 50 µM; in [8], 20.3 µM. Also, the IC50 in [9] is 14.3 µM; in test [11] it was > 50 µM. For the same molecule, the outcome in the test filed under Mus musculus [4] and in the test listed under Mus musculus [10] was Active. In test [12], the inhibition entry was “Active”.
